STAT1 activator: STAT1 signaling activators, primary screen, cell-based, HTS, luciferase reporter | activation (% of control), % at 5.5 µM | NIH 3T3 STAT1-luciferase reporter, IFN-gamma, luminescence; 100% = IFN-gamma alone, no compound | 200,000 compounds, 2.6% hits;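 active = activation above the screen-wide mean activation plus 3 SD, cut at about 130% in these data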;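 note: raw ratio to IFN-gamma control signal so 100% means no change and 0% no light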
FLuc inhib CS: firefly luciferase enzyme inhibitors, primary screen, artefact control for luciferase-based inhibitor screens, biochemical, luminescence, ATPLite. Luciferin 4-monooxygenase (Photinus pyralis), P08659. 200,000 compounds, 1.5% hits. 10 min. inhibition, % at 10 µM;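 active = inhibition above about 50% when tested at 10 µM, limit read from the data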
Target sequence (P08659 whole entry, looked up): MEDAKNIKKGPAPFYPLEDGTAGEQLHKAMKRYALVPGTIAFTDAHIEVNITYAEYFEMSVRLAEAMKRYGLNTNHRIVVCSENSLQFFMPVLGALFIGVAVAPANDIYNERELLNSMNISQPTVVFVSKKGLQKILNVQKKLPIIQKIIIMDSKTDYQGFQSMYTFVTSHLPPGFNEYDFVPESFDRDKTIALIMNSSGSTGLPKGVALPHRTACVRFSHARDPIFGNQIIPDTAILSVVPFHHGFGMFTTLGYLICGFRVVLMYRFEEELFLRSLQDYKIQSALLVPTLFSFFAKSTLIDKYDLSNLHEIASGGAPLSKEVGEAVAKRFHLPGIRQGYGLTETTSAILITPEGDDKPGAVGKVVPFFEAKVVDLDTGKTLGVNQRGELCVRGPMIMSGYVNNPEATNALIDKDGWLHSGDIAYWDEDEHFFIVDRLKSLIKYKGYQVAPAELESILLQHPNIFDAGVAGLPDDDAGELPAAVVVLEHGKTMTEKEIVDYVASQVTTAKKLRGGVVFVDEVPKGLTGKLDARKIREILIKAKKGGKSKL
NF-kB expr up: activators of NF-kB expression in neurons, primary screen, cell-based, HTS. human neuronal cells, NF-kB reporter expression; hits give high values. fold change at 12.5 µM. 190,000 compounds, 1.6% hits. AID 1239, 2008; in the data active = fold change above about 3.3
APP 5'UTR act: activators of APP 5'UTR luciferase reporter, primary screen, SH-SY5Y cells; SH-SY5Y APP 5'UTR luciferase reporter, luminescence; zero percent = DMSO vehicle wells; activation, % at 2 µM; 190,000 compounds, 1% hits;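 active = activation above a set limit, based on mean plus 3 SD of controls, cut at about 140% in these data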
FLuc act counter: FLuc activators, initial screening, artefact control for FLuc-dependent activation tests, biochemical, ATPlite luminescence; AID 1027, 2008; Luciferin 4-monooxygenase (Photinus pyralis), P08659; activation factor at 10 µM; 200,000 tested, under 10 active; ATPlite luciferase biochemical, 10 min; 0 = ATP-free wells, 1 = DMSO control;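 active = luciferase activation factor, scaled between plate controls, of at least 2 with compound at 10 µM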
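Assay system: Luciferase/luciferin reagent mix; Medium: PBS as buffer for the ATP substrate; Dosing: test compounds dosed from 2 mM stocks in 100% DMSO; Times: 10 min, room temperature; Signal: luminescence from luciferase reaction; Read-out: luciferase activation; Controls: No-ATP low control, compound-free enzyme-plus-ATP high control.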
* marks the source's active call; other numbers are inactive results; . = no result shown. Hits are enriched below; roughly 4.3% of the tested compounds scored in any of these assays.

SMILES | STAT1 activator | FLuc inhib CS | NF-kB expr up | APP 5'UTR act | FLuc act counter
Nc1c(C(=O)N2CCOCC2)sc2nc3c(cc12)CCC3 | 122 | 31 | 3.4* | 109 | 0.7
COC(=O)c1cc(CN2CCN(c3ccccc3C)CC2)ccc1O | 94 | -8 | 0.83 | -12 | 1.1
Cc1cccc(NC(=S)Nc2ccc(N3CCOCC3)cc2)c1C | 103 | -2 | 0.82 | 14 | 1
CC1CCN(c2oc(-c3ccccc3Cl)nc2C#N)CC1 | 121 | 8 | 3.7* | 80 | 0.9
Clc1ccc(CSc2nnc(NC3=NCCCCC3)s2)cc1 | 98 | -2 | 1.4 | 2 | 1
c1ccc(CSc2ccc(-c3cccs3)nn2)nc1 | 136* | 34 | 2.5 | 78 | 0.7
C/C(=N\NC(=O)c1ccc(CN2CCOCC2)cc1)c1ccc(NC(=O)c2ccccc2)cc1 | 131* | 6 | 1.5 | 74 | 0.9
CCN(C(=O)c1ccco1)c1nnc(-c2ccc(OC)cc2)s1 | 104 | 85* | 3.6* | 3 | 0.1
COC(c1ccccc1)c1nnc(CCC(=O)N(C)Cc2cccc(-n3cccn3)c2)o1 (stereo unspecified) | 131* | -1 | 2.4 | 39 | 1
CCN1/C(=C\C(=S)Nc2ccccc2)Sc2ccccc21 | 144* | 1 | 2.2 | 63 | 1
CCN(CC)C(=O)Oc1ccc2ccccc2c1Br | 135* | -3 | 2.4 | 18 | 1
CCn1c(COc2ccc(C)cc2)nnc1SCc1ccc(C#N)cc1 | 101 | -8 | 1 | -9 | 1.1
COc1ccc(Nc2ncnc3ccccc23)cc1 | 129* | 16 | 2.4 | 52 | 0.8
COC(=O)N/N=C\C=C\c1ccc2c(c1)OCO2 | 122 | 50 | 2 | 38 | 0.5
COc1ccc(F)cc1S(=O)(=O)NC1CCCC1 | 103 | -9 | 0.94 | 8 | 1.1
Cc1cc(C(=O)COC(=O)c2ccccc2O)c(C)n1Cc1cccs1 | 31 | 90* | 0.23 | 8 | 0.1
O=C(N=C1c2ccccc2CN1c1ccc(F)c(Cl)c1)c1cccnc1Cl | 126 | 8 | 1.1 | 45 | 0.9
COc1ccc(CC(=O)NNc2ncnc3c2cnn3-c2ccc(C)cc2)cc1OC | 91 | -2 | 0.74 | -13 | 1
CCOC(=O)C1C(c2cccs2)NC(=O)N(C)C1(O)C(F)(F)F (stereo unspecified) | 104 | -6 | 1.1 | -10 | 1.1
CCOC(=O)c1[nH]c2ccc(OC)cc2c1C | 142* | 2 | 1.9 | 31 | 1
c1ccc(-c2nc(-c3ccco3)cs2)nc1 | 130* | 12 | 0.71 | 29 | 0.9
Cc1ccc(C(=O)Nc2ccc3c(c2)nc2n3CCSC2)cc1 | 148* | 62* | 5.4* | 169* | 0.4
Clc1ccccc1-c1nnc(-c2ccc3c(c2)OCO3)o1 | 111 | 80* | 7.4* | 125 | 0.2
COc1cc(SC)ccc1C(=O)Nc1ccc(Cl)cn1 | 26 | 94* | 1.4 | 148* | 0.1
[O-]/C(=C(\C(=S)Nc1ccc(SC(F)F)cc1)[n+]1ccccc1)c1ccc(Cl)cc1Cl | 98 | -8 | 4.7* | 3 | 1.1
SMILES | STAT1 activator | FLuc inhib CS | NF-kB expr up | APP 5'UTR act | FLuc act counter
O=C(CSc1ccc2ccccc2n1)N1CCC(c2noc3ccc(F)cc23)CC1 | 104 | -9 | 0.9 | 24 | 1.1
O=C(N/N=C/c1ccccc1Cl)c1ccc(F)cc1 | 138* | 78* | 2.8 | 76 | 0.2
COc1ccc2cc(-c3cc(C(=O)OCC(=O)NC4CCS(=O)(=O)C4)c4ccccc4n3)ccc2c1 (stereo unspecified) | 116 | 95* | 2.4 | 40 | 0
CC(=O)N1N=C(c2ccc(Cl)cc2)OC1c1ccc(C(C)C)cc1 (stereo unspecified) | 133* | -5 | 1.6 | -10 | 1.1
C/C(=C/C(=O)O)C(=O)Nc1cccc(C(F)(F)F)c1 | 99 | -2 | 1.2 | -4 | 1
COc1ccc(C2=NN(C(=O)CN3CCOCC3)C(c3nc4ccccc4[nH]3)C2)cc1 (stereo unspecified) | 133* | 4 | 1.1 | 122 | 1
CC(=O)c1ccc(NC(=S)N2CCCCCC2)cc1 | 114 | 9 | 1.5 | 30 | 0.9
Cc1cc(NCCCn2ccnc2)n2nc(C)c(-c3ccccc3)c2n1 | 123 | 17 | 1.6 | 48 | 0.8
CCOc1ccc(NC(=O)/C=C/c2ccccc2)c([N+](=O)[O-])c1 | 131* | 0 | 2.2 | 42 | 1
COc1cc(NC(=O)c2cccc([N+](=O)[O-])c2C)ccc1NC(=O)c1ccco1 | 126 | -9 | 1 | 19 | 1.1
Cc1ccc2nc(-c3ccc(NC(=O)COC(=O)c4cncc(Br)c4)cc3)sc2c1 | 144* | 42 | 6.5* | 152* | 0.6
Cn1cnnc1SCC(=O)Nc1ccccc1Oc1ccccc1 | 100 | -1 | 1.1 | -14 | 1
O=C(CSc1nnc2ccccn12)Nc1ccc2c(c1)OCO2 | 118 | -5 | 1.3 | -15 | 1.1
CCOC(=O)C1=C(C)NC(=S)N(C=O)C1c1ccccc1 (stereo unspecified) | 95 | -3 | 1.1 | -6 | 1
COC(=O)c1ccccc1NC(=O)N1CCN(Cc2ccco2)CC1 | 101 | 6 | 1 | -6 | 0.9
Oc1cccc(-c2nc3ccc4ccccc4c3c3c2CCC3)c1 | 142* | 4 | 3.8* | 88 | 1
CCN(CC)S(=O)(=O)c1ccc(C)c(NC(=O)CSc2nc3ccc(C)cc3[nH]2)c1 | 105 | -3 | 0.65 | -22 | 1
c1cc(C2CCN(Cc3nc(-c4ccc5c(c4)OCO5)no3)CC2)ccn1 | 78 | -5 | 0.91 | 1 | 1.1
COc1cc2c(C)nc3c(cnn3-c3ccccc3)c2cc1OC | 144* | -4 | . | 79 | 1
NS(=O)(=O)c1ccc(NC(=O)/C=C/c2cn(-c3ccccc3)nc2-c2cccc(Cl)c2)cc1 | 108 | 0 | 1 | -6 | 1
CCOc1ccc2c(c1)OC(c1ccc(C)cc1)(C(F)(F)F)NC2=O (stereo unspecified) | 105 | 4 | 4.2* | -95 | 1
COc1nc(C)ccc1-c1noc(-c2ccco2)n1 | 140* | 58* | 4.6* | 182* | 0.4
CCc1c(C)nc2cc(-c3ccc(OC)cc3)[nH]n2c1=O | 130* | 37 | 2.3 | 112 | 0.6
CC(C)NC(=O)NC(=O)COC(=O)c1ccccc1Oc1ccccc1 | 103 | -2 | 0.98 | -7 | 1
Cc1ccc2c(C)c(C(=O)NCc3ccc(S(N)(=O)=O)cc3)oc2c1 | 92 | -1 | 0.88 | -1 | 1
CCC(=O)Nc1ccc2c(c1)nc(CN1CCN(C(C)=O)CC1)n2C | 98 | -7 | 1 | -2 | 1.1
O=C(CSc1nc2ccccc2o1)Nc1ccc(N2CCOCC2)c(Cl)c1 | 94 | -3 | 1.3 | 194* | 1
COC(=O)N/N=C(/c1ccccc1)C1CCCCC1 | 96 | -4 | 5.6* | 5 | 1
C=C(C)Cn1c(C)cc(C)c(S(=O)(=O)c2cccc(C)c2)c1=O | 90 | -6 | 0.97 | 14 | 1.1

Bioassay records from PubChem BioAssay.
